This note sets out measurements from ChEMBL document CHEMBL1649065, “Solomonsterols A and B from Theonella swinhoei. The first example of C-24 and C-23 sulfated sterols from a marine source endowed with a PXR agonistic activity” (J Med Chem, 2011).

Activity calls are given as the source filed them. The calls are words filed in the database; no cut-off is given here.

As a reminder, the inhibition is the relative decrease from the control value, in per cent.

For data set [1], the system named is RAW264.7. Put plainly: Cytotoxicity against mouse RAW264.7 cells at 10 to 50 uM. In kind it is cell-based. Particulars: raw264.7, 50 µM. In outline:
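Murine macrophages exposed to 10 and 50 μM in presence of bacterial LPS; at end of experiment viability scored by trypan blue exclusion.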

Data set [2] concerns the target T1, Nuclear receptor subfamily 1 group I member 2 (Homo sapiens, UniProt O75469).
T1 sequence (O75469 whole entry): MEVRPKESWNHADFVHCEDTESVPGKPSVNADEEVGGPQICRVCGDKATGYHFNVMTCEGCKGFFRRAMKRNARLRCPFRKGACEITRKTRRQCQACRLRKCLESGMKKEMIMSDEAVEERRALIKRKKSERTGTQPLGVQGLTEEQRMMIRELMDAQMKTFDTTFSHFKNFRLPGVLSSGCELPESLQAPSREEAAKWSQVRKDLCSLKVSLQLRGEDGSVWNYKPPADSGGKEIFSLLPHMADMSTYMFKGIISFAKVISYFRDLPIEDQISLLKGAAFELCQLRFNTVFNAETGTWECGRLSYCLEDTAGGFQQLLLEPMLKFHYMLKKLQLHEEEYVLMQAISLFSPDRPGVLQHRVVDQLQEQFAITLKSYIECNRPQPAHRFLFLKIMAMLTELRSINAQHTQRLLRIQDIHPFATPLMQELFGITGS
Put plainly: Induction of PXR-mediated MDR1 gene expression in human HepG2 cells at 50 uM by RT-PCR analysis. The data set is classed as cell-based. Particulars: hepg2, 50 µM. In outline: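 HepG2 hepatocytes treated with compound; mRNA quantified by SYBR Green real-time PCR in triplicate, CT normalised to GAPDH, relative expression computed as 2^-ΔΔCT.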

The target in data set [3] is T2, PXR (nuclear receptor subfamily 1 group I member 2) (Homo sapiens, UniProt O75469).
T2 sequence (O75469 whole entry): T1 sequence (O75469 whole entry)
Put plainly: Transactivation of PXR in human HepG2 cells assessed as induction of luciferase activity at 50 uM by luciferase reporter gene assay relative to control. As to conditions: read-out: FC.

The test system of data set [4] is RAW264.7. Put plainly: Immunomodulatory activity in mouse RAW264.7 cells assessed as inhibition of IL1-beta mRNA expression at 50 uM by RT-PCR analysis. In kind it is functional. In outline:
(§1)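 RAW264.7 macrophages incubated 24 h with 10 and 50 μM plus bacterial LPS; total RNA extracted with TRIZOL, 50 ng template amplified by SYBR Green real-time PCR (0.2 μM each primer, 40 cycles), triplicate reactions; CT normalised to GAPDH, relative expression as 2^-ΔΔCT.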

The subject of data set [5] is RAW264.7. Description: Immunomodulatory activity in mouse RAW264.7 cells assessed as effect on TNFalpha mRNA expression at 10 to 50 uM by RT-PCR analysis. The data set is classed as functional, cell-based. In outline:
as §1

Consider `C[C@H](CCCOS(=O)(=O)[O-])[C@H]1CC[C@H]2[C@@H]3CC[C@H]4C[C@H](OS(=O)(=O)[O-])[C@@H](OS(=O)(=O)[O-])C[C@]4(C)[C@H]3CC[C@]12C.[Na+].[Na+].[Na+]` [SOLOMONSTEROL A], for which the Activity result in data set [1] is “Non-toxic”; in data set [2], “Active”. Moreover, the fold induction at 50 µM in data set [3] stood at 4. Also, the inhibition at 50 µM in data set [4] turned out to be 50%. Further, the result in data set [5] was inactive.

Consider `C[C@H](CCOS(=O)(=O)[O-])[C@H]1CC[C@H]2[C@@H]3CC[C@H]4C[C@H](OS(=O)(=O)[O-])[C@@H](OS(=O)(=O)[O-])C[C@]4(C)[C@H]3CC[C@]12C.[Na+].[Na+].[Na+]` [SOLOMONSTEROL B], for which the Activity entry is “Non-toxic” in data set [1] and “Active” in data set [2]. Besides, the fold induction at 50 µM in data set [3] is 4. Moreover, the inhibition at 50 µM in data set [4] is 50%. In addition, the result in data set [5] was inactive.
